Measurements gathered from unrelated publications.
Lines come from different studies, so protocols differ.
Target: Serine/threonine-protein kinase pim-1 (PIM1, Homo sapiens, UniProt P11309)

SMILES | assay | setting | remaining binding
N#Cc1ccccc1CSc1nnc2c(n1)[nH]c1ccccc12 | binding, competition with immobilised ligand | 10 µM | 90%
CN(c1nccc(-c2cnn3ncccc23)n1)C1CC1 | binding | 1 µM | 100%
Cn1nc(C(=O)NCc2ccc(C(=O)O)cc2)cc1-c1ccc2[nH]ccc2c1 | cell-free assay, competition with immobilised ligand | 0.1 µM | 91%
COc1ccnn2ncc(-c3ccnc(N(C)C)n3)c12 | binding | 1 µM | 74%
CCC(=N\O)/C(C)=C/c1ccc(F)cc1 | cell-free assay, competition with immobilised ligand | 1 µM | 85%
C[C@@H](c1ccc(-n2cnc3c(N)ncnc32)cc1)N1CCc2nn(C)c(Cc3ccccc3)c2C1=O | binding, competition with immobilised ligand | 0.1 µM | 97%
COc1cnc(Nc2cccc(S(N)(=O)=O)c2)nc1N1CCN(c2ccccc2)C(=O)C1 | binding, competition with immobilised ligand | 1 µM | 100%
CN(C)c1nccc(-c2cnn3ncccc23)n1 | binding | 1 µM | 81%
CCCCN(CCCC)C(=O)CN1C[C@H](c2cc(OC)c3c(c2)OCO3)[C@@H](C(=O)O)[C@@H]1CC(C)(C)CCC | cell-free assay, competition with immobilised ligand | 1 µM | 100%
FC(F)(F)Oc1cccc(-c2cnc3ccc(-c4ccncc4)nn23)c1 | cell-free assay, competition with immobilised ligand | 5 µM | 23%
COc1ncc2cc3ccccc3nc2c1C#N | cell-free assay, competition with immobilised ligand | 5 µM | 87%
Cc1cc(-n2nc(Cc3cc(F)cc(C(F)(F)F)c3)nc2C)ccc1C(N)=O | cell-free assay, competition with immobilised ligand | 1 µM | 100%
O=C(c1ccc(Nc2ncc(Cl)c(-c3cc4ccccc4s3)n2)cc1)N1CCC(N2CCCC2)CC1 | binding, competition with immobilised ligand | 1 µM | 84%
C[C@@H]1CN(c2ccc3ncc(-c4ccc5[nH]nc(C6CC6)c5c4)n3n2)C[C@H](C)O1 | binding, competition with immobilised ligand | 0.5 µM | 19%
O=C(NCCCN1CCOCC1)c1ccc(Nc2nccc(-c3cc4ccccc4s3)n2)cc1 | binding, competition with immobilised ligand | 1 µM | 85%
O=C(Nc1c[nH]nc1C(=O)NC1CCNCC1)c1cc(F)cc(F)c1 | binding, competition with immobilised ligand | 1 µM | 100%
CNC(=O)[C@@H]1CC[C@@H](n2c(-c3ccc4cnccc4c3)nc3ccc(C(=O)NCc4cccc(C(N)=O)c4)cc32)C1 | binding, competition with immobilised ligand | 1 µM | 100%
FC(F)(F)c1ccc2c(c1)nc(-c1cccnc1)n2C1CC1 | cell-free assay, competition with immobilised ligand | 1 µM | 94%
C[C@H]1CCN(c2nccc(-c3cnn4ncccc34)n2)C1 | binding | 1 µM | 83%
CNC(=O)Nc1ccc2c(c1)CC[C@@]21OC(=O)N(CC(=O)N(Cc2ccc(F)cc2)[C@@H](C)C(F)(F)F)C1=O | cell-free assay, competition with immobilised ligand | 1 µM | 100%
N[C@H]1CCN(c2nccc(-c3cnn4ncccc34)n2)C1 | binding | 1 µM | 99%
O=C1NC(c2ccccn2)Sc2ccccc21 (centres unmarked) | cell-free assay, competition with immobilised ligand | 1 µM | 82%
Cc1cnn2ncc(-c3ccnc(N(C)C)n3)c2c1 | binding | 1 µM | 80%
Nc1cnc(N2CCc3cc(S(=O)(=O)Nc4c(F)cc(Cl)cc4F)cc(N4CCCC4=O)c32)nc1 | cell-free assay, competition with immobilised ligand | 1 µM | 88%
CN(C)c1ncc(F)c(-c2cnn3ncccc23)n1 | binding | 1 µM | 82%
Cc1cnc(Nc2ccc(C(=O)N3CCC(N4CCCC4)CC3)cc2)nc1-c1cc2ccccc2s1 | binding, competition with immobilised ligand | 1 µM | 75%
